Test results as given in ChEMBL document CHEMBL2375313, “Synthesis, in vitro antitumor evaluation and DNA-binding study of novel tetrahydroquinolines and some derived tricyclic and tetracyclic ring systems” (Eur J Med Chem, 2013).

Assays:
Type in all cases: functional
MOLT-4 = experiment: Cytotoxicity against human MOLT4 cells assessed as growth inhibition at 10 uM after 48 hrs by sulphorhodamine B assay; conditions: MOLT-4, 48 h, read-out: GI
In short: (§1)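 NCI-60 one-dose screen per the NCI Drug Evaluation Branch protocol. Cells given a single 10 µM concentration with 48 h continuous exposure. Growth estimated by sulphorhodamine B protein assay. Result expressed as percentage growth inhibition relative to untreated growth.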

HT-29 = experiment: Cytotoxicity against human HT-29 cells assessed as growth inhibition at 10 uM after 48 hrs by sulphorhodamine B assay; conditions: HT-29, 48 h, read-out: GI; in short: as §1
MDA-MB-468 = experiment: Cytotoxicity against human MDA-MB-468 cells assessed as growth inhibition at 10 uM after 48 hrs by sulphorhodamine B assay; conditions: MDA-MB-468, 48 h, read-out: GI; in short: as §1
UO-31 = experiment: Cytotoxicity against human UO31 cells assessed as growth inhibition at 10 uM after 48 hrs by sulphorhodamine B assay; conditions: UO-31, 48 h, read-out: GI; in short: as §1
DU-145 = experiment: Cytotoxicity against human DU145 cells assessed as growth inhibition at 10 uM after 48 hrs by sulphorhodamine B assay; conditions: DU-145, 48 h, read-out: GI; in short: as §1
RXF 393 = experiment: Cytotoxicity against human RXF393 cells assessed as growth inhibition at 10 uM after 48 hrs by sulphorhodamine B assay; conditions: RXF 393, 48 h, read-out: GI; in short: as §1
SK-MEL-2 = experiment: Cytotoxicity against human SK-MEL-2 cells assessed as growth inhibition at 10 uM after 48 hrs by sulphorhodamine B assay; conditions: SK-MEL-2, 48 h, read-out: GI; in short: as §1
CCRF-CEM = experiment: Cytotoxicity against human CCRF-CEM cells assessed as growth inhibition at 10 uM after 48 hrs by sulphorhodamine B assay; conditions: read-out: GI; in short: as §1
RPMI-8226 = experiment: Cytotoxicity against human RPMI8226 cells assessed as growth inhibition at 10 uM after 48 hrs by sulphorhodamine B assay; conditions: RPMI-8226, 48 h, read-out: GI; in short: as §1
LOX IMVI = experiment: Cytotoxicity against human LOXIMVI cells assessed as growth inhibition at 10 uM after 48 hrs by sulphorhodamine B assay; conditions: read-out: GI; in short: as §1
PC-3 = experiment: Cytotoxicity against human PC3 cells assessed as growth inhibition at 10 uM after 48 hrs by sulphorhodamine B assay; conditions: PC-3, 48 h, read-out: GI; in short: as §1
M14 = experiment: Cytotoxicity against human M14 cells assessed as growth inhibition at 10 uM after 48 hrs by sulphorhodamine B assay; conditions: M14, 48 h, read-out: GI; in short: as §1
SK-OV-3 = experiment: Cytotoxicity against human SKOV3 cells assessed as growth inhibition at 10 uM after 48 hrs by sulphorhodamine B assay; conditions: SK-OV-3, 48 h, read-out: GI; in short: as §1
CAKI-1 = experiment: Cytotoxicity against human Caki1 cells assessed as growth inhibition at 10 uM after 48 hrs by sulphorhodamine B assay; conditions: CAKI-1, 48 h, read-out: GI; in short: as §1
K562 = experiment: Cytotoxicity against human K562 cells assessed as growth inhibition at 10 uM after 48 hrs by sulphorhodamine B assay; conditions: K562, 48 h, read-out: GI; in short: as §1
ACHN = experiment: Cytotoxicity against human ACHN cells assessed as growth inhibition at 10 uM after 48 hrs by sulphorhodamine B assay; conditions: read-out: GI; in short: as §1
SNB-19 = experiment: Cytotoxicity against human SNB19 cells assessed as growth inhibition at 10 uM after 48 hrs by sulphorhodamine B assay; conditions: SNB-19, 48 h, read-out: GI; in short: as §1
IGROV-1 = experiment: Cytotoxicity against human IGROV1 cells assessed as growth inhibition at 10 uM after 48 hrs by sulphorhodamine B assay; conditions: IGROV-1, 48 h, read-out: GI; in short: as §1
NCI-H522 = experiment: Cytotoxicity against human NCI-H522 cells assessed as growth inhibition at 10 uM after 48 hrs by sulphorhodamine B assay; conditions: NCI-H522, 48 h, read-out: GI; in short: as §1
HL-60(TB) = experiment: Cytotoxicity against human HL-60(TB) cells assessed as growth inhibition at 10 uM after 48 hrs by sulphorhodamine B assay; conditions: HL-60, 48 h, read-out: GI
In short: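 NCI-60 one-dose primary screen run to the Drug Evaluation Branch protocol. Cells are exposed to a single 10 µM concentration for 48 h continuously, and growth is read by SRB protein assay. Data are reported as percent growth of treated cells, expressed as % growth inhibition.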

OVCAR-4 = experiment: Cytotoxicity against human OVCAR4 cells assessed as growth inhibition at 10 uM after 48 hrs by sulphorhodamine B assay; conditions: OVCAR-4, 48 h, read-out: GI; in short: as §1
Hs-578T = experiment: Cytotoxicity against human Hs578T cells assessed as growth inhibition at 10 uM after 48 hrs by sulphorhodamine B assay; conditions: read-out: GI; in short: as §1
A498 = experiment: Cytotoxicity against human A498 cells assessed as growth inhibition at 10 uM after 48 hrs by sulphorhodamine B assay; conditions: A498, 48 h, read-out: GI; in short: as §1
MCF7 = experiment: Cytotoxicity against human MCF7 cells assessed as growth inhibition at 10 uM after 48 hrs by sulphorhodamine B assay; conditions: MCF7, 48 h, read-out: GI; in short: as §1
SK-MEL-5 = experiment: Cytotoxicity against human SK-MEL-5 cells assessed as growth inhibition at 10 uM after 48 hrs by sulphorhodamine B assay; conditions: SK-MEL-5, 48 h, read-out: GI; in short: as §1
MDA-MB-435 = experiment: Cytotoxicity against human MDA-MB-435 cells assessed as growth inhibition at 10 uM after 48 hrs by sulphorhodamine B assay; conditions: MDA-MB-435, 48 h, read-out: GI; in short: as §1
SF-268 = experiment: Cytotoxicity against human SF268 cells assessed as growth inhibition at 10 uM after 48 hrs by sulphorhodamine B assay; conditions: SF-268, 48 h, read-out: GI; in short: as §1
A549 = experiment: Cytotoxicity against human A549 cells assessed as growth inhibition at 10 uM after 48 hrs by sulphorhodamine B assay; conditions: A549, 48 h, read-out: GI; in short: as §1
NCI-H23 = experiment: Cytotoxicity against human NCI-H23 cells assessed as growth inhibition at 10 uM after 48 hrs by sulphorhodamine B assay; conditions: NCI-H23, 48 h, read-out: GI; in short: as §1
HCT-116 = experiment: Cytotoxicity against human HCT116 cells assessed as growth inhibition at 10 uM after 48 hrs by sulphorhodamine B assay; conditions: HCT-116, 48 h, read-out: GI; in short: as §1
U-251 = experiment: Cytotoxicity against human U251 cells assessed as growth inhibition at 10 uM after 48 hrs by sulphorhodamine B assay; conditions: U-251, 48 h, read-out: GI; in short: as §1
SR = experiment: Cytotoxicity against human SR cells assessed as growth inhibition at 10 uM after 48 hrs by sulphorhodamine B assay; conditions: read-out: GI; in short: as §1
NCI/ADR-RES = experiment: Cytotoxicity against human NCI/ADR-RES cells assessed as growth inhibition at 10 uM after 48 hrs by sulphorhodamine B assay; conditions: read-out: GI; in short: as §1
SNB-75 = experiment: Cytotoxicity against human SNB75 cells assessed as growth inhibition at 10 uM after 48 hrs by sulphorhodamine B assay; conditions: SNB-75, 48 h, read-out: GI; in short: as §1
OVCAR-5 = experiment: Cytotoxicity against human OVCAR5 cells assessed as growth inhibition at 10 uM after 48 hrs by sulphorhodamine B assay; conditions: OVCAR-5, 48 h, read-out: GI; in short: as §1
SF-295 = experiment: Cytotoxicity against human SF295 cells assessed as growth inhibition at 10 uM after 48 hrs by sulphorhodamine B assay; conditions: SF-295, 48 h, read-out: GI; in short: as §1
HOP-92 = experiment: Cytotoxicity against human HOP92 cells assessed as growth inhibition at 10 uM after 48 hrs by sulphorhodamine B assay; conditions: HOP-92, 48 h, read-out: GI; in short: as §1
T47D = experiment: Cytotoxicity against human T47D cells assessed as growth inhibition at 10 uM after 48 hrs by sulphorhodamine B assay; conditions: read-out: GI; in short: as §1
UACC-62 = experiment: Cytotoxicity against human UACC62 cells assessed as growth inhibition at 10 uM after 48 hrs by sulphorhodamine B assay; conditions: UACC-62, 48 h, read-out: GI; in short: as §1
HCT-15 = experiment: Cytotoxicity against human HCT15 cells assessed as growth inhibition at 10 uM after 48 hrs by sulphorhodamine B assay; conditions: HCT-15, 48 h, read-out: GI; in short: as §1
[1] = Cytotoxicity against human EKVX cells assessed as growth inhibition at 10 uM after 48 hrs by sulphorhodamine B assay; conditions: read-out: GI; in short: as §1

## CCSc1nc(N)c2c(-c3ccc(OC)cc3)c3c(nc2n1)C(C)CCC3 (configuration not stated)
MOLT-4
  inhibition of growth at 10 µM: 29%
HT-29
  inhibition of growth at 10 µM: 23.3%
MDA-MB-468
  inhibition of growth at 10 µM: 13.8%
UO-31
  inhibition of growth at 10 µM: 10.5%
DU-145
  inhibition of growth at 10 µM: 24.5%
RXF 393
  inhibition of growth at 10 µM: 25.9%
SK-MEL-2
  inhibition of growth at 10 µM: < 10%
CCRF-CEM
  inhibition of growth at 10 µM: 26.4%
RPMI-8226
  inhibition of growth at 10 µM: 25.5%
LOX IMVI
  inhibition of growth at 10 µM: 10.6%
PC-3
  inhibition of growth at 10 µM: 31.4%
M14
  inhibition of growth at 10 µM: < 10%
SK-OV-3
  inhibition of growth at 10 µM: < 10%
CAKI-1
  inhibition of growth at 10 µM: < 10%
K562
  inhibition of growth at 10 µM: 32.5%
ACHN
  inhibition of growth at 10 µM: 30.8%
SNB-19
  inhibition of growth at 10 µM: 12.5%
IGROV-1
  inhibition of growth at 10 µM: < 10%
NCI-H522
  inhibition of growth at 10 µM: 13.2%
HL-60(TB)
  inhibition of growth at 10 µM: 34.5%
OVCAR-4
  inhibition of growth at 10 µM: 26.8%
Hs-578T
  inhibition of growth at 10 µM: 36.2%
A498
  inhibition of growth at 10 µM: < 10%
MCF7
  inhibition of growth at 10 µM: < 10%
SK-MEL-5
  inhibition of growth at 10 µM: 11.4%
MDA-MB-435
  inhibition of growth at 10 µM: < 10%
SF-268
  inhibition of growth at 10 µM: < 10%
A549
  inhibition of growth at 10 µM: 16%
NCI-H23
  inhibition of growth at 10 µM: < 10%
HCT-116
  inhibition of growth at 10 µM: 20%
U-251
  inhibition of growth at 10 µM: 16%
SR
  inhibition of growth at 10 µM: < 10%
NCI/ADR-RES
  inhibition of growth at 10 µM: < 10%
SNB-75
  inhibition of growth at 10 µM: < 10%
OVCAR-5
  inhibition of growth at 10 µM: < 10%
SF-295
  inhibition of growth at 10 µM: < 10%
HOP-92
  inhibition of growth at 10 µM: 26.8%
T47D
  inhibition of growth at 10 µM: 41%
UACC-62
  inhibition of growth at 10 µM: 25%
HCT-15
  inhibition of growth at 10 µM: 23.8%
[1]
  inhibition of growth at 10 µM: < 10%

## COc1ccc(-c2c3c(nc4nc[nH]c(=O)c24)C(C)CCC3)cc1 (configuration not stated)
MOLT-4
  inhibition of growth at 10 µM: < 10%
HT-29
  inhibition of growth at 10 µM: < 10%
MDA-MB-468
  inhibition of growth at 10 µM: 21.5%
UO-31
  inhibition of growth at 10 µM: < 10%
DU-145
  inhibition of growth at 10 µM: < 10%
RXF 393
  inhibition of growth at 10 µM: < 10%
SK-MEL-2
  inhibition of growth at 10 µM: < 10%
CCRF-CEM
  inhibition of growth at 10 µM: < 10%
RPMI-8226
  inhibition of growth at 10 µM: < 10%
LOX IMVI
  inhibition of growth at 10 µM: < 10%
PC-3
  inhibition of growth at 10 µM: < 10%
M14
  inhibition of growth at 10 µM: < 10%
SK-OV-3
  inhibition of growth at 10 µM: < 10%
CAKI-1
  inhibition of growth at 10 µM: < 10%
K562
  inhibition of growth at 10 µM: < 10%
ACHN
  inhibition of growth at 10 µM: < 10%
SNB-19
  inhibition of growth at 10 µM: < 10%
IGROV-1
  inhibition of growth at 10 µM: < 10%
NCI-H522
  inhibition of growth at 10 µM: 20.8%
HL-60(TB)
  inhibition of growth at 10 µM: < 10%
OVCAR-4
  inhibition of growth at 10 µM: < 10%
Hs-578T
  inhibition of growth at 10 µM: < 10%
A498
  inhibition of growth at 10 µM: < 10%
MCF7
  inhibition of growth at 10 µM: < 10%
SK-MEL-5
  inhibition of growth at 10 µM: < 10%
MDA-MB-435
  inhibition of growth at 10 µM: < 10%
SF-268
  inhibition of growth at 10 µM: < 10%
A549
  inhibition of growth at 10 µM: < 10%
NCI-H23
  inhibition of growth at 10 µM: 13.8%
HCT-116
  inhibition of growth at 10 µM: < 10%
U-251
  inhibition of growth at 10 µM: 19%
SR
  inhibition of growth at 10 µM: < 10%
NCI/ADR-RES
  inhibition of growth at 10 µM: 20%
SNB-75
  inhibition of growth at 10 µM: 34.3%
OVCAR-5
  inhibition of growth at 10 µM: < 10%
SF-295
  inhibition of growth at 10 µM: < 10%
HOP-92
  inhibition of growth at 10 µM: < 10%
T47D
  inhibition of growth at 10 µM: < 10%
UACC-62
  inhibition of growth at 10 µM: < 10%
HCT-15
  inhibition of growth at 10 µM: 13.7%
[1]
  inhibition of growth at 10 µM: < 10%
